Laboratory results published in the RNAGym collection of RNA variant scans (doi:10.1038/s41586-018-0170-7).

B1: tRNA (parent)
chain: GUUCCGUUGGCGUAAUGGUAACGCGUCUCCCUCCUAAGGAGAAGACUGCGGGUUCGAGUCCCGUACGGAACG

Variants of: B1
Test: yeast fitness, log relative to wild type (ln ratio); higher = fitter; tRNA-Arg(CCU), competitive growth, 37 C, 1 M NaCl
Procedure, shortened: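 For each genotype, fitness is defined as the natural log of its generation number over the wild type's. The tRNA-Arg(CCU) variant library was on a HIS3 centromeric plasmid in BY4742 with the chromosomal gene removed, and pools were first grown 4 generations in SC-HIS at 30 °C and then ~6.5 generations (~26.5 h) in SC-HIS 1M NaCl at 37 °C. Generations were calculated from OD-scaled log2 output/input frequency, weighted by inverse variance across replicates, using counts from 125 bp paired-end Illumina sequencing.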

Variant | yeast fitness (ln)
G1A U2G G6A C46U C66U A69G C71U | -0.253
G1A U2G G6U C27U A43C C46U A70G C71U | -0.426
U2C G6U A69G A70U | -0.117
G1A U2G A43C C46U C66U C71U | -0.223
G1A U2C G6A C27U A43C C46U C66U A69G A70U | -0.416
G1A G6U A43C C46U C66A A70G C71U | -0.237
U2G G6U A43C C46U C66A A69G A70G | -0.242
U2G C66A A70U C71U | -0.0556
G6A C46U C66U A70U | -0.00103
G1A G6A A43C C66U A69G A70G | -0.253
G1A U2C C27U A43C A70G | -0.0774
U2C G6U A43C C46U C66A A70G | 0.0031
G6A C46U C66U A70G C71U | -0.229
U2C G6A A69G A70U C71U | -0.174
G1A U2G A70G | -0.0928
U2C G6U A43C C46U C66U A70G | -0.0851
U2C G6U A43C C46U A69G A70U | -0.0621
A43C C46U C66A A69G C71U | -0.26
G1A G6A A43C C46U A69G A70G C71U | -0.252
G1A U2C C27U C46U C71U | -0.147
G1A U2G G6U C27U C46U C66U A70G C71U | -0.307

Variant | yeast fitness (ln)
G1A C66A A70G C71U | -0.0638
G6A C66A A70G | -0.0871
G1A U2G G6A A43C C46U A70U C71U | -0.14
G1A G6U C27U A43C C66A A70G C71U | -0.411
G1A U2G A43C C46U A70U | -0.163
G1A U2G C66A A69G A70G C71U | -0.235
U2C C27U A43C C66U A70G | -0.232
G1A U2C C46U A69G A70G C71U | 0.00686
G1A U2G A43C A69G A70U C71U | -0.54
G6U A43C C66U A69G C71U | -0.394
U2C G6U C27U A43C C46U C66A A70U C71U | -0.164
A69G C71U | -0.0165
G1A U2C G6U C27U C46U C66U A70G | -0.203
G1A U2C G6A A43C C66U A69G A70U | -0.275
U2G G6U A69G C71U | -0.17
U2G G6U C27U C46U C66U A69G | -0.258
G1A U2G G6A A43C C66A A69G A70G C71U | -0.253
G1A U2G G6U C27U | -0.148
G1A G6U C66A | -0.0927
U2C G6A C66A A70G C71U | -0.286
G6A C46U C66U C71U | -0.0146

Variant | yeast fitness (ln)
G1A G6A A70U C71U | -0.153
U2C A69G | -0.0379
U2G C27U C71U | -0.0721
G1A U2G G6U A43C A70U | -0.257
G1A C46U C66A A69G A70U C71U | -0.331
U2C G6U C46U C66A A69G A70G C71U | -0.0159
G1A U2G G6U A43C C46U C66A A69G A70U | -0.256
U2C G6U C27U C46U A69G C71U | -0.232
C27U C46U C66U A69G | -0.521
G1A U2G G6A C27U A43C A70G | -0.381
G1A U2G G6A A43C | -0.238
G1A U2G C27U A43C C46U A70G C71U | -0.223
G1A A43C C66A A70U | -0.129
G1A U2G G6U C27U C46U C66U A70U C71U | -0.334
G1A A43C A70G C71U | -0.095
U2C C27U A43C C46U C66A A70U C71U | -0.269
U2C C27U C46U C66U A70U C71U | -0.199
G1A G6A A69G A70G C71U | -0.178
G1A U2C G6U C46U A69G A70G C71U | -0.15
U2C C27U C46U C66U A69G A70U | -0.137
G1A U2G G6U A43C C46U A69G A70G C71U | -0.345

Variant | yeast fitness (ln)
U2C G6U C27U A43C C66A A70G | -0.0266
G1A C27U A43C C66U | -0.242
U2G G6U C27U C46U C66A A70G C71U | -0.168
U2G G6A C27U C46U C66A A69G A70U C71U | -0.385
G6U C27U A43C C46U C66A A69G A70G | -0.471
G1A U2C G6A C27U A43C A70U | -0.0697
U2C C27U A43C C46U C66U A70U C71U | -0.324
G6A C27U A43C C66A A69G A70G C71U | -0.262
G1A G6A A43C C66U | -0.195
G6U C27U A70U C71U | -0.27
U2G G6U A43C C46U C66U A69G C71U | -0.487
G1A C27U A43C C66U C71U | -0.437
G1A G6A C27U A43C C66U A70G | -0.431
G1A U2G C46U C66A A69G A70G C71U | -0.173
G1A U2G G6A C27U C66U | -0.221
C46U C66A | -0.0399
U2G A43C C66U | -0.19
G1A G6U C27U C66U | -0.29
U2G G6A C27U A43C C66U A70U | -0.0534
U2C G6A C27U A43C C46U A69G C71U | -0.113
